Laboratory results published in the EternaBench riboswitch data.

System: MS2 coat protein
Test: apparent Kd, MS2 coat protein; higher = weaker binding; RNA-MaP array; FMN 200 µM where present
Outline: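 In 100 mM Tris-HCl pH 7.5, 80 mM KCl, 4 mM MgCl2, BSA, DTT, yeast tRNA and Tween-20, SNAP-549-labelled MS2 coat protein was titrated from 0.7 or 1.5 nM, doubling to 3 µM, over designs transcribed by stalled E. coli RNA polymerase on Illumina sequencing-chip clusters. This was done first without ligand, then with ligand held constant. After green signal was normalised to red-channel RNA signal and control-cluster median Fmax, the apparent Kd was taken as the median of filtered per-cluster binding-curve fits.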

[1] = designed as: ON switch for flavin mononucleotide, no ligand
[2] = ligand present: flavin mononucleotide, designed as: ON switch for flavin mononucleotide
[3] = designed as: OFF switch for flavin mononucleotide, no ligand
[4] = ligand present: flavin mononucleotide, designed as: OFF switch for flavin mononucleotide

| Sequence | apparent Kd [1] [nM] | apparent Kd [2] [nM] | apparent Kd [3] [nM] | apparent Kd [4] [nM] |
| --- | --- | --- | --- | --- |
| UUGGACGUCGUAGGAUAUGUAGGAUAUUCCUACAUGAGGAUCACCCAUGUUGACAUGGAAGCAGGACAGAAGGACGAUGUCCAU | 578 | 14.3 | – | – |
| GUGCACAUUCGAGGAUAUCGGAGAGGAGUCCUUCGAGAAGGCGAUUCGUGCUGUGUUAUUCUGGACAUGAGGAUCACCCAUGUG | 50.8 | 27.8 | – | – |
| UGGUUGUGAGGAUAUACGUUUUUUAACUCUUGUUUUAUACUGUAGAAGGCACAUGAGGAUCACCCAUGUUACGU | – | – | 22.4 | 26 |
| UUGUUCUGAGGAUAUACAUGAGGAUCACCCAUGUGUUUCUGCUUGGUGUCUAGCGAAUGUAGAAGGCUGUUCUC | – | – | 21.7 | 22.9 |
| AAAGAACAUGAGGAUCACCCAUGUGAGGAUAUGCGAAAACCGCUGACAAACCAGACGGGCAGAAGGCAUAUGGU | – | – | 56.2 | 76.3 |
| AAGUUUUUACAAGGAUAUCAAUUUUUUCUAAAUUCAACAUGAGGAUCACCCAUGUAACAAUGGAGUGAGAAGGUGUUUUGGCAA | 176 | 205 | – | – |
| UUUUAACAUGAGGAUCACCCAUGUGAGGAUAUCGAAAUUUAUAUUAAUAUUUAUAAUACGAGAAGGCACAUUUU | – | – | 85 | 90.6 |
| AUCAGCUCGUCAGGAUAUACGUCACUGCUUCGGCAGUGUGGUAAGAUCACAUGAGGAUCACCCAUGUAGAAGGGACGAGCUGAG | – | – | 13.2 | 260 |
| CUGAGGAAGAGAGAGGAUAUCCAAAGGAAAACAUGAGGAUCACCCAUGUAAAAGGUAGGAAAUUGGGAGAAGGCUCAAGAGAGAG | 43.6 | 38.5 | – | – |
| AGCAUGGUAGGAUAUACGGAACAUUAGGGUUUGUUGUGUGGACAUGAGGAUCACCCAUGUAGAAGGGCCGUGCA | – | – | 34 | 80.4 |
| CGUCAGUGAGGAUAUGGUGUCGUUUACAUGAGGAUCACCCAUGUUUCAUGGGACUAGAGACUAGAAGGUACUGACG | – | – | 97.4 | 266 |
| UUGCCUCAGAACAUGAGGAUCACCCAUGUGCUGCGGGCAACGUAGGAUAUGAUGGUAUGAUACCAUCAGAAGGAUGAUGGUACC | 5.96 | 5.33 | – | – |
| GUGGUACAUGAGGAUCACCCAUGUCAGGAUAUCGUGUGUUUUUUUUCGGCCGCGCGCGCGAGAAGGGACGUCUU | – | – | 21.6 | 21.6 |
| GGCUUAAACACAGGAUAUAGUCUUAGGGCGAGACUAGAAGGGUGAAGUUCUCAUACAUGAGGAUCACCCAUGUCACGGAGGCUA | 45.1 | 169 | – | – |
| AGUAAGAUGCAGAAGGUGUCAGCGAGAGCUGUACAUGAGGAUCACCCAUGUUGUCGGUGACGACACAAGGAUAUGCAUCUUACA | 24.7 | 6.28 | – | – |
| CAGAAACAUGAGGAUCACCCAUGUGAGGAUAUGCGUACGUUGUCCGUAGGCGACGUGCGCAGAAGGCACAAAGG | – | – | 132 | 256 |
| AAGUUGUCAGGAUAUCGUUAAUUUAGUUGUUUGUAUUAGUUCGAGAAGGGACAUGAGGAUCACCCAUGUUUGAA | – | – | 32.5 | 40.5 |
| GCACUUACGUUAGGAUAUGGAUCGGAAAACGAUCCAGAAGGAAUAUGGGAACAUGAGGAUCACCCAUGUUCCACAGACAAGUGC | 43.3 | 25.9 | – | – |
| UACCUGAGGCAAAGCUUUAGGUAUACAUGAGGAUCACCCAUGUAGGAUAUGGUAGGCCUUGCUUACCAGAAGGACAUGUUAAUU | – | – | 23.5 | 76.1 |

| Sequence | apparent Kd [1] [nM] | apparent Kd [2] [nM] | apparent Kd [3] [nM] | apparent Kd [4] [nM] |
| --- | --- | --- | --- | --- |
| UGAGCCUCGUGAGGAUAUACAUGAGGAUCACCCAUGUAAUAAAGUGAGCGGAGGAAACUCCGAAUGUAGAAGGCACGAGGCUCA | – | – | 26 | 186 |
| CCCUCACAUGAGGAUCACCCAUGUCAGGAUAUCCAGCCCUACUAUAAAGCGUCUGGCGGGAGAAGGGACAGGAU | – | – | 20.9 | 28.5 |
| GGAAAACAUGAGGAUCACCCAUGUGAAAACGUGGGAGGAUAUGGAUGGAAACCAUACUGUCCAGAAGGCCCAUGUC | 67.6 | 18.9 | – | – |
| AACACGAGAGGUGUUGUCUAAUCACAUGAGGAUCACCCAUGUAAGGAUAUCGCGGCUAUCGGCAUCGAGAAGGUACAGGGUGCA | – | – | 165 | 58.9 |
| ACUGGUCGAGGAUAUACAUUCGUGCUUCGGCACGUAAGAUCACAUGAGGAUCACCCAUGUAGAAGGCGACCAGU | – | – | 104 | 732 |
| GCUGGACAUGAGGAUCACCCAUGUGAGGAUAUCGGCUGGUACGUGUUGGCUGGCAUCUCGAGAAGGCACAUAGU | – | – | 32.8 | 42.4 |
| ACAAUAAAGGGUCUGGUUCCAUACAUGAGGAUCACCCAUGUCAAGGAUAUAACGGACGGGCGCCGUUAGAAGGUGACGACUGCG | – | – | 132 | 401 |
| AAGUAGGUAGGAUAUGCAUAGAUAUACAUUCAUGUGGAUUUACAUGAGGAUCACCCAUGUAGAAGGACCUAAUA | – | – | 37.5 | 136 |
| GUAGCUAUCGGAGGAUAUUCAUACCGGAAACGGACAUGAGGAUCACCCAUGUGGCGAAAGCAUUGGGAGAAGGCCGAUAGCUAC | 576 | 19.7 | – | – |
| AAUGUGUCAGGAUAUAGUAGACUCCUUGGAACGGUAGUCAGUUAGAAGGGACAUGAGGAUCACCCAUGUCGAGU | – | – | 19.3 | 19.6 |
| ACAGAGCUUGACAUGAGGAUCACCCAUGUUAGAUUGUUAUGUCAGGAUAUUGUCUAGCAACUAGACAAGAAGGGAUGCUCUGUG | 364 | 56 | – | – |
| UUGCCUCAGAACAUGAGGAUCACCCAUGUGCUGCGGGCAACGUAGGAUAUGAUGGUUCGAUACCAUCAGAAGGAUGAUGGUACC | 5.42 | 5.22 | – | – |
| GCCAUCGCAUGAGGAUAUGGCACCGUUUCGGUGCCAGAAGGCAUGUCGAAUGACAUGAGGAUCACCCAUGUAGUUAAGAUGGCA | 480 | 25.2 | – | – |
| CAUUGGUAAGGAUAUGAAUCGAUCUCAGAAAUGAGAUCGAUUCAGAAGGUACAUGAGGAUCACCCAUGUUGAUG | – | – | 27.8 | 72.9 |
| GGAUAGUGUCGUUAUCCGUAGCGAACAUGAGGAUCACCCAUGUAGGAUAUGUUACUAAACUAGUAACAGAAGGGCGUGAGUCUU | – | – | 94.2 | 108 |
| AGGUGACAUGAGGAUCACCCAUGUUGCAUAAAACAAGGAUAUGGGUGGCGGGAUCGCCAAUCAGAAGGUGUUCCGA | 44.1 | 36.9 | – | – |
| CUUGAAUAAGUGAGGAUAUACUGUUAGUAAUGAUUGUAGAAGGUACAUGAGGAUCACCCAUGUUUAUUCUUUAU | – | – | 15.7 | 16 |
| AAAGGGAUUACGGAGGAUAUGGAAAAAAAAACAUGAGGAUCACCCAUGUCAAAAAAAAAAAAGGACCAGAAGGCCGUAAUCUCAAA | 27.3 | 18.9 | – | – |
| GUAUGAGCGAUAGGAUAUACUGAGAUUGAAUGGGUAGAAGGAUCUCUUGUGAGGAAGACAUGAGGAUCACCCAUGUCACGGGCC | 100 | 175 | – | – |

| Sequence | apparent Kd [1] [nM] | apparent Kd [2] [nM] | apparent Kd [3] [nM] | apparent Kd [4] [nM] |
| --- | --- | --- | --- | --- |
| GCGCACUAAGUGAGGAUAUCGUUUAUUUUUAGGAUCGAGAAGGCACAUGAGGAUCACCCAUGUUUGACGUGCGC | – | – | 20.9 | 14.1 |
| CUUAUGCGGCAGGAUAUCGUGCUUUUCGAGCAGCGAGAAGGGUCUACAUGAGGAUCACCCAUGUCAGUGGCUCU | – | – | 18.3 | 37.8 |
| UCGGCGCGAGGAUAUACGGUUGCUUGGUAGGGUCGUGGCGUACAUGAGGAUCACCCAUGUAGAAGGCGCGCCGC | – | – | – | 60.3 |
| UAAUUUUGUCAAGGAUAUGUAAUAUAGAUUUGUAAACAUGAGGAUCACCCAUGUAUAUGGUGGGAACAGAAGGUGAAUGGAGAA | – | – | 196 | 171 |
| AAGGAACGAGGAUAUGCAGGUUGAGCUCGAGUUCGACCGGAACAUGAGGAUCACCCAUGUAGAAGGUGUAUCCC | – | – | 24.1 | 24.4 |
| CUACCUUAUGAGAAGGCGAUCAUGAAACAUGAUCGAGGAUAUCAUGUAAACAUGAGGAUCACCCAUGUAUGGGUAUUAUGGUAA | 106 | 24.4 | – | – |
| UUUUUACAUGAGGAUCACCCAUGUGAGGAUAUGGUUUCGCUGGCCGUAGCCAGUGGAACCAGAAGGCGCGUGAU | – | – | 95 | 136 |
| UAAAAUUUAUGAUAUUAUGACAGUAGAAGGCUAUACAUGUUGAUACAUGAGGAUCACCCAUGUAUAGAGGAUAUAUACAUUUAU | – | – | 845 | 832 |
| AGGUUUGGAGAGAAGGGCUAAUGGGUUUCGUUUGAGGUAUUCGCAACAUGAGGAUCACCCAUGUAGCAGGAUAUCUCAAAACUA | – | – | 4.88 | 7.95 |
| AUCAGCUCGUCAGGAUAUACGUCACUGCGUCAGCAGUGUGGUAAGGUCACAUGAGGAUCACCCAUGUAGAAGGGACGAGCUGAU | – | – | 9.4 | 117 |
| UUCGACGUCGUAGGAUAUGUAGGAUAUUCCUACAUGAGGAUCACCCAUGUUGACAUGGAAGAAGGACAGAAGGACGAUGUCCAU | 301 | 6.4 | – | – |
| AGAUUUGUACAUGAGGAUCACCCAUGUUAAUAGGUGGUUGUCAGAAGGCAUUAAUAGAGUUUUAAUGAGGAUAUGAAUUUACAA | 1030 | 803 | – | – |
| CCGCAAAAUGAGGAUAUCGUAUCGGAUACGAUACGAGAAGGCGUAACAUGAGGAUCACCCAUGUGUCCUAGCGG | – | – | 14.3 | 17.2 |
| AACAUGAGGAUCACCCAUGUCCCACCAGAAGGCUGGCGGCCACGGUAACGGCCGUGGCAAAUAACAGAGGAUAUGGUGAAUGCA | 66.3 | 17.9 | – | – |
| UUAAUAAUACAAGGAUAUCUAUUGUUCUUAAGACAUACAUGAGGAUCACCCAUGUUAAUAUAUGUAGAGAAGGUGUAUUUUCAG | 30.5 | 22.9 | – | – |
| UAUAUAAUUAAGAGCUGGAACUCAACAUGAGGAUCACCCAUGUAGGAUAUCAGCACGAUAAGUGCUGAGAAGGACUACCAGCUC | – | – | 18.2 | 20.4 |
| ACCAAUGCAGGAUAUACAUGAGGAUCACCCAUGUAUAACCUACAUAGAUGAUCAUCAUGUAGAAGGGCAAUGGA | – | – | 13.1 | 12.1 |
| UGAGCAAGAGGAUAUACAAGGCGUGCGUGAGCACGAGGUUUACAUGAGGAUCACCCAUGUAGAAGGCUUGUUCU | – | – | 16.3 | 34.4 |
